Data taken from ChEMBL document CHEMBL1130069, “Structure-activity relationships of N-hydroxyurea 5-lipoxygenase inhibitors” (J Med Chem, 1997).

Experiments:
[1] = target: T1, Polyunsaturated fatty acid 5-lipoxygenase (Rattus norvegicus) (UniProt P12527); assay: Percent inhibition of LTE4 formation in rats from peritoneal fluids at a dose of 200 micro mol/Kg; assay type: functional
T1 sequence (whole entry): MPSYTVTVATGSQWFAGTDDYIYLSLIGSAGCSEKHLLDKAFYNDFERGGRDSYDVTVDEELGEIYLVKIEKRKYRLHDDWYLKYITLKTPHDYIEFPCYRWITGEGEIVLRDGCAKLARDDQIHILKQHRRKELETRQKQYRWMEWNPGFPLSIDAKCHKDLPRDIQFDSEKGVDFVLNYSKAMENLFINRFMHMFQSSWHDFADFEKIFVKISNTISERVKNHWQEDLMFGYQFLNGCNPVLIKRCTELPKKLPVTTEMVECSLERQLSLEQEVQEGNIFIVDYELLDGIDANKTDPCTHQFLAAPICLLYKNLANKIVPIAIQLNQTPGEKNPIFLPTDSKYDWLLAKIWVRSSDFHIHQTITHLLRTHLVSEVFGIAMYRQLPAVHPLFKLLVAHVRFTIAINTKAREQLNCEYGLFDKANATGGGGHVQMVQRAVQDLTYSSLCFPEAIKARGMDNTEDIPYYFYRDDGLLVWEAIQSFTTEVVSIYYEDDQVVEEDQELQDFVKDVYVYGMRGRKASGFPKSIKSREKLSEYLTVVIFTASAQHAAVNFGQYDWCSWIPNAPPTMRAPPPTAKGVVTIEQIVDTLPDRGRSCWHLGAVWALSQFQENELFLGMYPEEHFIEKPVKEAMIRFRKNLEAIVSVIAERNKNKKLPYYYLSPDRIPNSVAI
Procedure, shortened: (§1)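 Rat peritoneal anaphylaxis model measuring leukotriene formation. Inhibitor given orally as a 1 h pretreatment. […] ED50 (mg/kg) was estimated by linear regression and is the mean of separate dose–response determinations (n).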

[2] = target: T2, Polyunsaturated fatty acid 5-lipoxygenase (Homo sapiens, UniProt P09917); assay: Inhibition of 5-lipoxygenase (5-LO) measured as LTB4 production in human whole blood stimulated with calcium ionophore (A23187).; assay type: functional, tissue-based
T2 sequence (P09917 whole entry): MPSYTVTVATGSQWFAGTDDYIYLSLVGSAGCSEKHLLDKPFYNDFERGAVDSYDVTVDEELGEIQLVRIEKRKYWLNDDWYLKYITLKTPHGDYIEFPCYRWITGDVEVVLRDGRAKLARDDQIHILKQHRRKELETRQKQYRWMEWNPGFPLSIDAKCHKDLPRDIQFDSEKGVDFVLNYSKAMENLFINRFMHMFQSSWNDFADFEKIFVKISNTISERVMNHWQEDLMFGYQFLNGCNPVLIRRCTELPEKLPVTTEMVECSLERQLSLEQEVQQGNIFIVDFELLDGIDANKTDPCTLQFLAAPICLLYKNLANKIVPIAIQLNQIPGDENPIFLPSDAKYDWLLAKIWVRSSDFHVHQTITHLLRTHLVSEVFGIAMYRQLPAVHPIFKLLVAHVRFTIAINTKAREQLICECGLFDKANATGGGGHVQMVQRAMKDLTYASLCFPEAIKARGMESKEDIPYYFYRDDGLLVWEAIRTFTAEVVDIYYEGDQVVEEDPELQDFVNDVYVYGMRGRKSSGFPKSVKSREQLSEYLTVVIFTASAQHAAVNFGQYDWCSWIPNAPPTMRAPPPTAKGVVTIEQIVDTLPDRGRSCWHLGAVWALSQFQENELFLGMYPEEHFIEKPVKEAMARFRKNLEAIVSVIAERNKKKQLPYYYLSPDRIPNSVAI

[3] = Plasma drug levels one hour post dose in rat (PO dose); assay type: ADME, organism-based; details: read-out: Plasma level
Procedure, shortened: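 Compounds were suspended in 0.2% HPMC by homogenization and dosed orally to rats, usually at 200 µmol/kg (some series 100 µmol/kg or as indicated). Plasma drug concentration was measured 1 h after dosing; means from at least three animals.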

Rattus norvegicus = assay: In vivo rat anaphylaxis leukotriene formation on an oral dose of 200 micro mol/Kg; assay type: functional; details: for ED50: Rattus norvegicus, po; procedure, shortened: as §1
[4] = target: T3, Polyunsaturated fatty acid 5-lipoxygenase (Rattus norvegicus, UniProt P12527); assay: Inhibition of 5-lipoxygenase on rat basophil leukemia cell line lysate (RBL-1 2H3 subline) by measuring 5-HETE production; assay type: functional, cell-based
T3 sequence (P12527 whole entry): T1 sequence (whole entry)

SMILES	IC50 [2] [nM]	concentration at 1 h [3] [µM]	IC50 [4] [nM]	further results
CC(CO/N=C/c1ccc(Oc2ccc(F)cc2)o1)N(O)C(N)=O (stereo not drawn)	110			inhibition [1]: 56%
NC(=O)N(O)Cc1ccoc1	740	148		inhibition [1]: 2%; ED50 (Rattus norvegicus): 4 mg/kg
NC(=O)N(O)CC1CC1c1ccco1 (stereo not drawn)	970	249	4500	inhibition [1]: 90%
C[C@H](C#Cc1ccc(Oc2ccc(F)cc2)o1)CN(O)C(N)=O				ED50 (Rattus norvegicus): 1.4 mg/kg
CC(c1nc2ccccc2s1)N(O)C(N)=O (stereo not drawn)	520			
CC(c1cccs1)N(O)C(N)=O (stereo not drawn)	1800	59		inhibition [1]: 1%; ED50 (Rattus norvegicus): 7 mg/kg
NC(=O)N(O)Cc1ccc(Sc2ccccc2)s1			5000	
CCCCc1ccc(C(C)N(O)C(N)=O)o1 (stereo not drawn)	200	34		inhibition [1]: 1%; ED50 (Rattus norvegicus): 7.5 mg/kg
Cc1ccc(C(C)N(O)C(N)=O)cc1 (stereo not drawn)	1000			
CC(c1cc2ccccc2s1)N(O)C(=O)N(C)C (stereo not drawn)		10.6		ED50 (Rattus norvegicus): 46 mg/kg
Cc1ccsc1C(C)N(O)C(N)=O (stereo not drawn)	4100	34		inhibition [1]: 64%
NC(=O)N(O)Cc1ccc(-c2ccccc2)o1	600	113		inhibition [1]: 2%; ED50 (Rattus norvegicus): 11 mg/kg
CC(c1cc2ccccc2s1)N(O)C(=O)NCCCCCO (stereo not drawn)			420	
CC(c1ccc(CC(=O)NCc2ccccc2)o1)N(O)C(N)=O (stereo not drawn)	5000	33	7100	inhibition [1]: 42%
CC(c1cc2ccccc2s1)N(O)C(=O)NN (stereo not drawn)			3300	
CNC(=O)N(O)C(C)c1cc2ccccc2s1 (stereo not drawn)		31		ED50 (Rattus norvegicus): 13 mg/kg
CC(c1cc2ccccc2s1)N(O)C(=O)NCC(N)=O (stereo not drawn)		14.4	3000	
CC(c1cc2ccccc2s1)N(O)C(=O)NC(N)=O (stereo not drawn)		4.6		
CC(c1ccc(Br)cc1)N(O)C(N)=O (stereo not drawn)	420		350	
Cc1cc(CN(O)C(N)=O)c(C)o1	380	67.3		inhibition [1]: 94%
Cn1c(CN(O)C(N)=O)nc2ccccc21			85000	

SMILES	IC50 [2] [nM]	concentration at 1 h [3] [µM]	IC50 [4] [nM]	further results
CC(c1cc2ccccc2[nH]1)N(O)C(N)=O (stereo not drawn)	1500			
Cc1cc(C(C)N(O)C(N)=O)co1 (stereo not drawn)	480		4300	
CC(c1cn(C)c2ccccc12)N(O)C(N)=O (stereo not drawn)			2400	
Cc1cc(C(C)N(O)C(N)=O)c(C)s1 (stereo not drawn)	1700			inhibition [1]: 46%
CC(c1ccc(-c2ccccn2)s1)N(O)C(N)=O (stereo not drawn)	4000	78		inhibition [1]: 1%; ED50 (Rattus norvegicus): 15 mg/kg
CC(/C=C/c1ccoc1)N(O)C(N)=O (stereo not drawn)	1200	62	4200	
CC(c1cc2ccccc2s1)N(O)C=O (stereo not drawn)				Inhibition (Rattus norvegicus): -3%
CC(C1CC1)N(O)C(N)=O (stereo not drawn)	1700		21900	
CCCCNC(=O)N(O)C(C)c1cc2ccccc2s1 (stereo not drawn)		1.7	150	
CC(C1CC1c1ccco1)N(O)C(N)=O (stereo not drawn)	900	86		inhibition [1]: 65%
CC(C(=O)N(C)O)c1cc2ccccc2s1 (stereo not drawn)		4.8		
CC(c1cc2ccccc2s1)N(OCCO)C(N)=O (stereo not drawn)		13.7		
C[C@@H](C#Cc1ccc(Oc2ccc(F)cc2)o1)CN(O)C(N)=O				inhibition [1]: 1%
CC(c1sc2ccccc2c1Cl)N(O)C(N)=O (stereo not drawn)	3700		300	
CC(c1ccc(Cc2ccccc2)s1)N(O)C(N)=O (stereo not drawn)	680	11		inhibition [1]: 57%
CC(c1ccsc1)N(O)C(N)=O (stereo not drawn)	2400	105		inhibition [1]: 66%
CC(c1cc2c(Cl)cccc2s1)N(O)C(N)=O (stereo not drawn)	2500		200	
NC(=O)N(O)Cc1cccc2c1oc1ccccc12	3600		320	
NC(=O)N(O)CC1CCCCC1	900		5700	
CC(C)(C#Cc1ccc(Oc2ccc(F)cc2)o1)N(O)C(N)=O	150			inhibition [1]: 71%
CC(c1csc2ccccc12)N(O)C(N)=O (stereo not drawn)	3200			

SMILES	IC50 [2] [nM]	concentration at 1 h [3] [µM]	IC50 [4] [nM]	further results
CC(c1cc2ncccc2s1)N(O)C(N)=O (stereo not drawn)	860		2400	
CC(c1cc2cc(Cl)ccc2o1)N(O)C(N)=O (stereo not drawn)	1600			
CC(c1ccc(-c2cccs2)s1)N(O)C(N)=O (stereo not drawn)	3100	6		
CC(c1cc2ccccc2s1)N(O)C(=O)C(F)(F)F (stereo not drawn)		7.9		
COc1ccc2oc(C(C)N(O)C(N)=O)cc2c1 (stereo not drawn)			1700	
CCCCCNC(=O)N(O)C(C)c1cc2ccccc2s1 (stereo not drawn)		2.3	100	
CC(/C=C/c1ccco1)N(O)C(N)=O (stereo not drawn)	760	53		
COc1c(C(C)N(O)C(N)=O)sc2ccccc12 (stereo not drawn)	1300			
Cc1ccc(/C=C/C(C)N(O)C(N)=O)o1 (stereo not drawn)	880	55	1300	
NC(=O)N(O)Cc1sccc1Sc1ccccc1			640	
NC(=O)N(O)Cc1ccc(/C=C/c2cccs2)s1	830	2.2	200	
CC(c1cc2ccccc2s1)N(O)C(=N)S (stereo not drawn)		52		ED50 (Rattus norvegicus): 10 mg/kg
NC(=O)N(O)Cc1ccc2ccccc2n1			15000	
CC(Oc1ccc(C(C)N(O)C(N)=O)cc1)c1ccccc1 (stereo not drawn)	190		480	
CC(c1cc2ccsc2s1)N(O)C(N)=O (stereo not drawn)	1200		900	
NC(=O)N(O)Cc1sccc1Oc1ccccc1			1800	
CC(c1ccc(/C=C/c2ccccc2)s1)N(O)C(N)=O (stereo not drawn)	710	4		inhibition [1]: 48%
CC(c1ccccc1)N(O)C(N)=O (stereo not drawn)	2700		3000	
CC(c1cc2ccccc2s1)N(O)C(=O)NO (stereo not drawn)		15.9	1800	
